M1 ag parental: counter-screen for M1 agonists: effect in parental CHO-K1 cells; Fluo-8 calcium fluorescence; scaled to maximal ATP response, vehicle zero; activation, % at 3 µM; 0.48% of 360,000 active; in the data active = activation above about 15%;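 also: untransfected CHO-K1 host cells lacking M1 receptor as counterscreen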
OX1R antag-1: OX1R (HCRTR1) antagonists, primary screen, fluorescence, CHO/OX1R cells, Fluo-8 calcium, orexin A; Fluo-8 calcium fluorescence; inhibition, % at 5 µM; 0.43% of 330,000 active; Orexin/Hypocretin receptor type 1 (Homo sapiens), O43613;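 active = inhibition above its plate's threshold, mean inhibition of all tested compounds on the plate plus 3 SD, cut at about 37% in these data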;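 also: 0% = orexin A challenge wells and 100% = SB-334867-A antagonist wells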
Target sequence (O43613 whole entry, looked up): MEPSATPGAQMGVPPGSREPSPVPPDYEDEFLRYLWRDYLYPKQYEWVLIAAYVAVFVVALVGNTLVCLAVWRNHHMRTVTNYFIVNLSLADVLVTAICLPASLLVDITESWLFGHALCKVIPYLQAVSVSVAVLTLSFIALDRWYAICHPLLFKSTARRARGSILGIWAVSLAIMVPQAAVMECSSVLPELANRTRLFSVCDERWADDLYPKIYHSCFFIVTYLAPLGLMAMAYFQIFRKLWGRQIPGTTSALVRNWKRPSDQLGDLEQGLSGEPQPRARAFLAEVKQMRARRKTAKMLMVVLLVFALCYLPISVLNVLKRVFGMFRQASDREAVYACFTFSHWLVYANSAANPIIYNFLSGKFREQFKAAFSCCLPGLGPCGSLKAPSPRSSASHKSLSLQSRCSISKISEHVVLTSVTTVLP
CHO-K1 Ca PAM: nonselective calcium activators in parental CHO-K1 cells, primary screen, counter-screen for M1 PAM project, cell-based, Fluo-8 calcium fluorescence, full deck, 1536-well | ATP EC20; 0% at ATP EC20, 100% at ATP max | activation, % at 3 µM | 0.02% of 360,000 active | AID 602247, 2012;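 active = activation above the run cutoff, the mean activation of all test compounds plus 3 SD, cut at about 40% in these data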;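 also: peak over basal fluorescence ratio in a 140 s read after ATP addition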
CHO-K1 Ca antag: M1 antagonist counterscreen hit in parental CHO-K1 cells | 0.6% of 360,000 active | ATP-induced calcium, Fluo-8 fluorescence | inhibition, % at 3 µM;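 active = inhibition above a per-plate cutoff, the plate's mean sample inhibition plus 3 SD, cut at about 24% in these data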;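 also: 0% = DMSO plus EC80 ATP and 100% = DMSO alone without ATP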
CHO parental Ca: ATP-evoked calcium signal inhibitors, parental CHO, primary screen, counter-screen for OX1R antagonist project, cell-based, fluorescence, Fluo-8 calcium dye; parental CHO-K1, ATP-induced calcium, Fluo-8 fluorescence; inhibition, % at 5.6 µM; 0.63% of 330,000 active; AID 463079, 2010;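 active = inhibition above that plate's mean sample inhibition plus 3 SD, cut at about 26% in these data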;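 also: 0% = ATP-challenged DMSO wells and 100% = DMSO wells without ATP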
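test system = CHO parental line | reagent = ATP stimulus | measured by = intracellular calcium via Fluo-8 no-wash fluorescent dye | control set = ATP and no-ATP DMSO wells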
OX1R antag-2: antagonists of human orexin 1 receptor (OX1R); 1.8% of 330,000 active; Orexin/Hypocretin receptor type 1 (Homo sapiens), O43613; inhibition, % at 6.6 µM; OX1R-expressing cells, FRET antagonist read-out; in the data active = inhibition mostly above about 38%, no sharp cut-off; inactive = mostly below about 40%;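 also: 0% = agonist challenge alone and 100% = reference antagonist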
Numbers without * were called inactive; nt = not tested or not shown; + = active, no number. Rows were chosen to be rich in hits. Some 2.9% of all compounds tested hit in one or more screens of this group.

SMILES	M1 ag parental	OX1R antag-1	CHO-K1 Ca PAM	CHO-K1 Ca antag	CHO parental Ca	OX1R antag-2
Cc1ccccc1NC(=O)C(C)n1c2ccccc2c2nc(=O)cc(C)n21 (stereo not drawn)	-0.3	-27.5	8.9	8.7	-13.0	10.5
CC(=O)NC1=C(N(C)C2CCS(=O)(=O)C2)C(=O)c2ccccc2C1=O (stereo not drawn)	0.3	-9.5	14.5	-9.3	-7.7	70.4*
CCC1(c2ccc(F)cc2)NC(=O)N(CC(=O)c2cc(C)n(C3CC3)c2C)C1=O (stereo not drawn)	25.6*	7.0	28.1	1.2	-2.0	-2.5
Cc1cccnc1NC(=O)c1nn(C)c2c1CS(=O)(=O)c1ccccc1-2	1.1	-9.1	15.1	-5.1	-13.8	0.9
COc1ccc(CCC(=O)NCCS(=O)(=O)N2CCN(c3ccc(OC)cc3)CC2)cc1	15.2*	-8.2	4.2	-6.0	-23.8	12.8
C#CCOc1c(/C=C\c2nc(O)c([N+](=O)[O-])c(=O)[nH]2)cc(Br)cc1OC	0.1	1.2	-3.0	0.2	1.5	53.0*
COc1ccc2c(c1)C1(Nc3ccccc3-c3nc4ccccc4n31)C(=O)N2C (stereo not drawn)	1.1	-29.4	23.5	-18.2	-23.3	16.8
COc1ccc(S(=O)(=O)N2CCCC(C(=O)NCc3ccccc3)C2)cc1 (stereo not drawn)	-0.8	-13.6	2.4	-9.2	-15.6	15.4
CCC1(c2ccccc2)NC(=O)N(CC(=O)NCc2ccc(C)cc2)C1=O (stereo not drawn)	0.2	-23.1	-1.0	-9.9	1.8	15.0
O=C1/C(=N\S(=O)(=O)c2cccs2)C([n+]2ccc(CCCc3ccccc3)cc2)=C([O-])c2ccccc21	0.2	-20.7	-18.0	6.9	-54.9	25.7
CCCCn1c(N)c(N(CCOC)C(=O)COC(=O)c2cc(CCC)c(C)s2)c(=O)[nH]c1=O	0.4	-11.9	4.9	-10.1	-1.7	16.2
COC(=O)CSc1nnc(COc2cccc3ccccc23)o1	0.1	-10.9	-1.2	-5.2	-11.6	16.1
Cc1cc(OC2CCCCC2)nc(NCc2ccccc2)n1	0.5	-32.0	-1.6	4.9	-27.4	9.7
Cn1c2ccccc2c(=O)c2cc(C#Cc3ccc(N)cc3)ccc21	3.3	-31.4	4.0	-8.2	-16.7	57.6*
O=C(NCc1nc2ccccc2[nH]1)C1=C[C@H](c2coc3ccccc3c2=O)C[C@H](OCc2ccc(CO)cc2)O1	1.6	-30.2	1.6	-12.9	-17.8	10.7
COc1ccc(S(=O)(=O)Nc2cccc(N(C)S(C)(=O)=O)c2)cc1Br	15.6*	5.0	14.7	1.8	-1.5	11.2
O=c1oc2c3c4c(cc2c2c1CCC2)OCCN4CCC3	-0.1	-5.8	17.8	-10.1	-13.5	58.7*
CCCCNC(=S)NC(=O)c1ccc([N+](=O)[O-])cc1	-0.1	-9.7	5.4	-9.4	-11.4	36.4
COc1cc(NS(=O)(=O)c2ccc(NC(=S)NC(=O)c3ccco3)cc2)ncn1	17.8*	-4.7	3.6	18.6	-10.6	18.9
Cc1ccc(-n2[nH]c(C)c(/C=N/NC(=O)c3ccc(O)cc3O)c2=O)cc1	-0.4	-5.4	8.1	-13.7	-3.7	37.6*
O=C(Nc1ccc(OC(F)(F)C(F)F)c(NC(=O)c2ccc(F)cc2)c1)c1ccc(F)cc1	-0.3	27.5	2.5	-5.0	7.1	64.8*
COC1=CC(=NCl)C=CC1=NCl	0.7	nt	6.0	1.3	nt	nt
COC(=O)c1ccccc1NC(=O)COc1ccccc1	0.3	-4.6	18.4	-13.5	-25.3	40.5*
O=C1c2ccccc2C(=O)c2c1cccc2-n1nnc2ccccc21	2.1	-14.9	11.6	-10.0	-10.7	17.2
O=C(c1cc2sccc2n1Cc1ccccc1)N1CCN(c2nc3ccccc3s2)CC1	1.9	-9.6	9.6	20.1	34.8*	16.7
SMILES	M1 ag parental	OX1R antag-1	CHO-K1 Ca PAM	CHO-K1 Ca antag	CHO parental Ca	OX1R antag-2
O=[N+]([O-])c1ccc(O)c(/C=N/Nc2ccccn2)c1	3.7	74.7*	24.8	-5.4	86.8*	3.2
CCOC(=O)c1oc2ccccc2c1COC(=O)CNC(=O)c1ccccc1OC	2.6	-6.5	2.3	-3.6	-18.7	67.6*
CC(=O)c1ccc(NC(=O)CSc2nnc(Cn3cnc4ccccc43)o2)cc1	1.0	8.1	12.8	-13.7	-1.7	6.2
COc1ccc(NS(=O)(=O)c2cc(N/C(=N\S(=O)(=O)c3ccccc3)c3ccc(F)cc3)ccc2Cl)cc1	2.5	6.5	28.6	-12.2	-5.5	7.3
Cc1ccc(-n2c(-c3ccccc3)c[n+]3c2CCc2ccccc2-3)c(C)c1	4.0	17.4	6.5	13.4	54.4*	36.8
Nc1cc(Cl)ccc1C(=O)OCC(=O)NC1CCCCC1	0.3	17.2	-5.9	-0.2	30.5*	25.3
CCOC(=O)c1nnn(-c2nc(N3CCCC3)nc(N3CCCC3)n2)c1-c1ccccc1	0.1	-18.7	0.6	-7.2	1.2	9.0
CCN1C(=O)/C(=C/N2CCc3ccccc32)SC1=S	0.2	-9.8	-0.5	-5.5	-10.6	3.4
CC(C)(C)c1ccc(NC(=O)c2c(F)cccc2Cl)cc1	0.4	-13.8	17.2	-10.0	-17.4	19.4
Cc1cc2c(cc1S(=O)(=O)Nc1ccc(OC(F)(F)F)cc1)OCC(=O)N2	3.8	-15.9	7.8	-14.8	-4.8	8.3
CC(C)NC(=O)N(C)C[C@H]1Oc2c(cccc2N(C)C)C(=O)N([C@H](C)CO)C[C@@H]1C	-0.2	-8.9	7.0	-14.6	-2.9	4.3
Cc1cc(N2CCOCC2)nc(NCc2ccccc2)n1	16.1*	10.8	-9.1	3.8	-0.8	13.6
OC(CN1CCN(c2cccc(C(F)(F)F)c2)CC1)c1c[nH]c2ccccc12 (stereo not drawn)	2.0	-17.9	-6.7	29.8*	-15.6	12.2
O=C(OCn1ncc(Cl)c(Cl)c1=O)c1ccc(C(F)(F)F)cc1	-0.3	nt	0.8	-2.7	nt	nt
COC(=O)c1ccccc1OC(=O)c1cc2ccccc2oc1=O	0.9	-29.0	2.1	4.6	-7.2	31.4*
CCN1C=C(C(=O)c2ccccc2)C(=O)CC1	0.9	nt	16.7	-11.8	nt	nt
CCOC(=O)C1CCN(C(=O)COC(=O)c2ccc([N+](=O)[O-])o2)CC1	0.0	-13.6	8.3	-15.8	-5.9	32.8*
Cc1ccc(S(=O)(=O)c2nc(-c3ccccc3)oc2N2CCC(C(N)=O)CC2)cc1	0.6	0.3	3.2	-3.3	-1.3	4.4
Cc1cccc(C)c1OCCOC(=O)c1n[nH]c2ccccc12	2.0	-18.3	13.8	-5.9	-33.4	13.2

Compound activity: PubChem BioAssay, The Scripps Research Institute Molecular Screening Center
